Data from ChEMBL document CHEMBL1145399, “Design, synthesis, and pharmacology of novel 7-substituted 3,4-dihydro-2H-1,2,4-benzothiadiazine 1,1-dioxides as positive allosteric modulators of AMPA receptors” (J Med Chem, 2007).

Key:
Oocyte [1] = assay: Activity at Wistar rat cortex AMPA receptor expressed in Xenopus laevis oocytes assessed as 5-fold increase of (S)-AMPA-induced current; type: cell-based
How it was run: (§1)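 Two-electrode voltage clamp on Xenopus oocytes injected with rat cortex poly(A+) mRNA. Current is evoked by (S)-AMPA at 10 µM with drug co-applied. Compounds alone were checked on the holding current. Mean ± SEM, n ≥ 2–3.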

Oocyte [2] = assay: Activity at Wistar rat cortex AMPA receptor expressed in Xenopus laevis oocytes assessed as 2-fold increase of (S)-AMPA-induced current; type: cell-based; how it was run: as §1
Oocyte [3] = assay: Activity at Wistar rat cortex AMPA receptor expressed in Xenopus laevis oocytes assessed as maximum increase of (S)-AMPA-induced current; type: cell-based; how it was run: as §1
Hippocampus = assay: Increase in (S)-AMPA-stimulated [3H]noradrenaline release in Wistar rat hippocampus at 30 uM relative to control; type: functional
How it was run: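 Rat hippocampal slices preloaded with [³H]-noradrenaline. Release is stimulated by (S)-AMPA, with drug at 30 µM. Drug alone was compared with basal DMSO control release. Result is the % increase in AMPA-evoked release.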

[4] = Activity at Wistar rat cortex AMPA receptor expressed in Xenopus laevis oocytes assessed as effect on (S)-AMPA-induced current; type: cell-based; settings: Oocyte; how it was run: as §1

Activity (Oocyte [1]) | Activity (Oocyte [2]) | Activity (Oocyte [3]) | EC50 [4] | Structure (SMILES) | Activity (Hippocampus)
> 300 µM | > 300 µM | – | – | CCN1CNS(=O)(=O)c2cc(C(F)(F)F)ccc21 | –
64 µM | 21 µM | > 1100% | – | CCN1CN(C)S(=O)(=O)c2cc(Cl)ccc21 | –
> 300 µM | > 300 µM | – | – | CCN1CNS(=O)(=O)c2cc(N)ccc21 | –
17 µM | 7 µM | > 1900% | – | CN1CN(C)S(=O)(=O)c2cc(Cl)ccc21 | –
95 µM | 25 µM | > 1300% | – | CCN1CNS(=O)(=O)c2cc(C)ccc21 | –
45 µM | 16 µM | > 1000% | – | CCN1CNS(=O)(=O)c2cc([N+](=O)[O-])ccc21 | –
> 100 µM | > 100 µM | – | – | CCN1CNS(=O)(=O)c2cc(C(=O)OC)ccc21 | –
26 µM | 11 µM | > 1400% | – | CN1CNS(=O)(=O)c2cc([N+](=O)[O-])ccc21 | –
> 1000 µM | 300 µM | > 300% | – | CCN1C=NS(=O)(=O)c2cc(C)ccc21 | –
> 1000 µM | 450 µM | – | – | CN1C=NS(=O)(=O)c2ccccc21 | –
9.8 µM | 1.6 µM | 844% | 7.1 µM | NS(=O)(=O)c1cc2c(cc1Cl)NC(C1CC3C=CC1C3)NS2(=O)=O (centres undefined) [CYCLOTHIAZIDE] | 73%
> 300 µM | > 300 µM | – | – | CN1CNS(=O)(=O)c2cc(N)ccc21 | –
47 µM | 21 µM | > 3000% | – | Cc1ccc2c(c1)S(=O)(=O)NCN2C | –
190 µM | 68 µM | > 600% | – | CCN1CNS(=O)(=O)c2cc(OC)ccc21 | –
> 100 µM | > 100 µM | – | – | CCN1CNS(=O)(=O)c2cc(C(=O)O)ccc21 | –
38 µM | 14 µM | > 1800% | – | CCN1CNS(=O)(=O)c2ccccc21 | –
18 µM | 6 µM | 1740% | – | CN1CNS(=O)(=O)c2cc(Cl)ccc21 | –
509 µM | 134 µM | > 700% | – | CC1Nc2ccc(Cl)cc2S(=O)(=O)N1 (centres undefined) | –
> 300 µM | > 300 µM | – | – | CCN1CNS(=O)(=O)c2cc(NC(C)=O)ccc21 | –
> 1000 µM | > 1000 µM | – | – | CN1C=NS(=O)(=O)c2cc(Cl)ccc21 | –
180 µM | 32 µM | > 600% | – | CCN1CNS(=O)(=O)c2cc(C(=O)Oc3ccccc3)ccc21 | –
78 µM | 29 µM | > 1100% | – | CCN1CNS(=O)(=O)c2cc(Br)ccc21 | –
127 µM | 37 µM | > 1700% | – | CN1CN(C)S(=O)(=O)c2ccccc21 | –
> 1000 µM | 400 µM | > 400% | – | CCN1C=NS(=O)(=O)c2cc(Cl)ccc21 | –
– | 95 µM | > 400% | – | CCN1CNS(=O)(=O)c2cc(I)ccc21 | –
650 µM | 320 µM | > 600% | – | Cc1ccc2c(c1)S(=O)(=O)N=CN2C | –
78.2 µM | 24.6 µM | 1260% | 130 µM | O=S1(=O)N[C@H]2CCCN2c2ccccc21 | 0%
46 µM | 22 µM | > 1900% | – | CN1CNS(=O)(=O)c2ccccc21 | –
